Results taken from ChEMBL document CHEMBL4834403, “Design and Synthesis of Novel Epigenetic Inhibitors Targeting Histone Deacetylases, DNA Methyltransferase 1, and Lysine Methyltransferase G9a with In Vivo Efficacy in Multiple Myeloma” (J Med Chem, 2021).

Columns and labels:
MM1.S = assay: Antiproliferative activity against human MM1.S cells assessed as inhibition of cell proliferation measured up to 72 hrs by CellTiter96 Aqueous one reagent based assay; assay type: functional
THLE-2 = assay: Cytotoxicity against human THLE-2 cells assessed as decrease in cell viability measured after 72 hrs by Vialight-plus cell proliferation assay; assay type: cell-based; conditions: thle-2, 72 h
Procedure, shortened: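 Human THLE-2 cells exposed to compound for 72 h. Cytotoxicity reported as LC50 and pLC50, averaged from at least two independent experiments on different days.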

[1] = molecular target: T1, Protein deacetylase HDAC6 (Homo sapiens, UniProt Q9UBN7); assay: Inhibition of full length human N-terminal GST-tagged HDAC6 using fluorogenic acetylated peptide as substrate incubated for 30 mins by fluorescence plate reader assay
T1 sequence (Q9UBN7 whole entry): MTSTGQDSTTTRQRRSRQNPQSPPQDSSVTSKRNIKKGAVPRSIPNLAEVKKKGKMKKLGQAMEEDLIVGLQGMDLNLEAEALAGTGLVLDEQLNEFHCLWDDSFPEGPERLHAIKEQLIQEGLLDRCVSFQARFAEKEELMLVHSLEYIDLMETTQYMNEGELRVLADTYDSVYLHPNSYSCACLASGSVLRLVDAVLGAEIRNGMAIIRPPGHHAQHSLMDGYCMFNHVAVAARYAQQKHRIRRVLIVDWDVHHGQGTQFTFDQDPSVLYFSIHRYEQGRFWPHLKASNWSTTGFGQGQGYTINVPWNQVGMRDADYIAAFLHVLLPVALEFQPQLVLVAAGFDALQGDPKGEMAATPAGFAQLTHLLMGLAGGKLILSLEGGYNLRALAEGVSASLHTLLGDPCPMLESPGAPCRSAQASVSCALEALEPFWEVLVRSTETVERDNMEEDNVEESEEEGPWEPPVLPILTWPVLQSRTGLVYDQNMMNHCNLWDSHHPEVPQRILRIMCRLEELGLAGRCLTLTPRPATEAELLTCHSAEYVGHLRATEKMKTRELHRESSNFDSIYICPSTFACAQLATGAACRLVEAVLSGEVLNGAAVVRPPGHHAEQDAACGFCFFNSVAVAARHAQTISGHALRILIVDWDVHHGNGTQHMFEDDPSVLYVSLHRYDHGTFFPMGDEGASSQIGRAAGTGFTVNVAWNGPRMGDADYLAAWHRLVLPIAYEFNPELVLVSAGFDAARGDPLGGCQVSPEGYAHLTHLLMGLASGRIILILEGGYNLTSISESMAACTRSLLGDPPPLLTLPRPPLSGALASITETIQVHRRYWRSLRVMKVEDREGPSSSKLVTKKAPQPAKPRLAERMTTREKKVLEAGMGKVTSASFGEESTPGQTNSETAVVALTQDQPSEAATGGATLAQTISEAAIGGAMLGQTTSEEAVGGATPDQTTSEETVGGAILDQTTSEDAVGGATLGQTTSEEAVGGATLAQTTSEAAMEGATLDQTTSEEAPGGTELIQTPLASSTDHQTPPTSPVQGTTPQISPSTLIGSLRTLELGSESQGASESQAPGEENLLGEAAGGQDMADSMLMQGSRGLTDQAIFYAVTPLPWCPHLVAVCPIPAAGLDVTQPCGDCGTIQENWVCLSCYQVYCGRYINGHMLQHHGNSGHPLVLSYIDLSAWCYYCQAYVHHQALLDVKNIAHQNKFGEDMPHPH

[2] = molecular target: DNA (cytosine-5)-methyltransferase 1 (Homo sapiens, UniProt P26358); assay: Inhibition of human DNMT1 enzyme using polydeoxy-inosine polydeoxy-cytosine DNA as substrate incubated for 15 mins in presence of SAM by TR-FRET assay
[3] = Permeability of the compound in PBS/EtOH buffer (70:30) incubated for 18 hrs by UV plate reader based PAMPA assay; assay type: ADME; conditions: read-out: permeability
Histone deacetylase 1 = Histone deacetylase 1 (Homo sapiens, UniProt Q13547); assay: Inhibition of full length human C-terminal His-tagged/C-terminal Flag-tagged HDAC1 using fluorogenic acetylated peptide as substrate incubated for 30 mins by fluorescence plate reader assay
[4] = molecular target: T2, Histone-lysine N-methyltransferase EHMT2 (Homo sapiens, UniProt Q96KQ7); assay: Inhibition of human G9a enzyme using histone monomethyl-H3K9 peptide as substrate incubated for 1 hr in presence of SAM by TR-FRET assay
T2 sequence (Q96KQ7 whole entry): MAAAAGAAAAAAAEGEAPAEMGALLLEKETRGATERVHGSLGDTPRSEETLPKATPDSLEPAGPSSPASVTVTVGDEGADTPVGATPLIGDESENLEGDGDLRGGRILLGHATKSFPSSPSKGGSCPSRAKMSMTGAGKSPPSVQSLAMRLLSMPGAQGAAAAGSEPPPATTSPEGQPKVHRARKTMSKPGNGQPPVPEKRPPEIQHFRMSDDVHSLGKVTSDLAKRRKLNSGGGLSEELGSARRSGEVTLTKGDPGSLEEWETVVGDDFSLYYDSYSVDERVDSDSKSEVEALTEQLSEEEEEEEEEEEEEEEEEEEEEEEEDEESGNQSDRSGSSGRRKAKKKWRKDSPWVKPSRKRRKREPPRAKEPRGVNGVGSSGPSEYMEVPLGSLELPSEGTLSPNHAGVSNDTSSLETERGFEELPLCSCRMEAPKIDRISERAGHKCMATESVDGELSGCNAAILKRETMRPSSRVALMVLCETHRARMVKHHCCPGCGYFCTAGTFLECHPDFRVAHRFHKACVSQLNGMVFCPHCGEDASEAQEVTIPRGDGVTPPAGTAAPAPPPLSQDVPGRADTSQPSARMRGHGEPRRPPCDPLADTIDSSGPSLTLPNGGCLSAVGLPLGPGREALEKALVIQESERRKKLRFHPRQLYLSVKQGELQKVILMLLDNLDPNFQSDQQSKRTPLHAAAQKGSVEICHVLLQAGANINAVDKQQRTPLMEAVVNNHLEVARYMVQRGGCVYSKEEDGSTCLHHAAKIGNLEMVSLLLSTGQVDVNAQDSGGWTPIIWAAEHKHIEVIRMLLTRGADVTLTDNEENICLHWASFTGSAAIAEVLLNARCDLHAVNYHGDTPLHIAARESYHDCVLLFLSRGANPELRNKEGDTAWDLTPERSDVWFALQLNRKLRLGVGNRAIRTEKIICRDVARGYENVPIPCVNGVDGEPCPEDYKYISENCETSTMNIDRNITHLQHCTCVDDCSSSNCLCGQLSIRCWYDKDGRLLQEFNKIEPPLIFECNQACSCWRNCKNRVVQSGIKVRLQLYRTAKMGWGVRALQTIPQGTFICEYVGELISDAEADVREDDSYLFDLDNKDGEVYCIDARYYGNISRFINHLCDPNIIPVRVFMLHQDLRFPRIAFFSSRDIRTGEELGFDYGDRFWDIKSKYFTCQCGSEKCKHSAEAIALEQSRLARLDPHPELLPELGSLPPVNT

[5] = time hrs <=72, read-out: pGI50 (converted)

DNA (cytosine-5)-methyltransferase 1, sequence (P26358 whole entry): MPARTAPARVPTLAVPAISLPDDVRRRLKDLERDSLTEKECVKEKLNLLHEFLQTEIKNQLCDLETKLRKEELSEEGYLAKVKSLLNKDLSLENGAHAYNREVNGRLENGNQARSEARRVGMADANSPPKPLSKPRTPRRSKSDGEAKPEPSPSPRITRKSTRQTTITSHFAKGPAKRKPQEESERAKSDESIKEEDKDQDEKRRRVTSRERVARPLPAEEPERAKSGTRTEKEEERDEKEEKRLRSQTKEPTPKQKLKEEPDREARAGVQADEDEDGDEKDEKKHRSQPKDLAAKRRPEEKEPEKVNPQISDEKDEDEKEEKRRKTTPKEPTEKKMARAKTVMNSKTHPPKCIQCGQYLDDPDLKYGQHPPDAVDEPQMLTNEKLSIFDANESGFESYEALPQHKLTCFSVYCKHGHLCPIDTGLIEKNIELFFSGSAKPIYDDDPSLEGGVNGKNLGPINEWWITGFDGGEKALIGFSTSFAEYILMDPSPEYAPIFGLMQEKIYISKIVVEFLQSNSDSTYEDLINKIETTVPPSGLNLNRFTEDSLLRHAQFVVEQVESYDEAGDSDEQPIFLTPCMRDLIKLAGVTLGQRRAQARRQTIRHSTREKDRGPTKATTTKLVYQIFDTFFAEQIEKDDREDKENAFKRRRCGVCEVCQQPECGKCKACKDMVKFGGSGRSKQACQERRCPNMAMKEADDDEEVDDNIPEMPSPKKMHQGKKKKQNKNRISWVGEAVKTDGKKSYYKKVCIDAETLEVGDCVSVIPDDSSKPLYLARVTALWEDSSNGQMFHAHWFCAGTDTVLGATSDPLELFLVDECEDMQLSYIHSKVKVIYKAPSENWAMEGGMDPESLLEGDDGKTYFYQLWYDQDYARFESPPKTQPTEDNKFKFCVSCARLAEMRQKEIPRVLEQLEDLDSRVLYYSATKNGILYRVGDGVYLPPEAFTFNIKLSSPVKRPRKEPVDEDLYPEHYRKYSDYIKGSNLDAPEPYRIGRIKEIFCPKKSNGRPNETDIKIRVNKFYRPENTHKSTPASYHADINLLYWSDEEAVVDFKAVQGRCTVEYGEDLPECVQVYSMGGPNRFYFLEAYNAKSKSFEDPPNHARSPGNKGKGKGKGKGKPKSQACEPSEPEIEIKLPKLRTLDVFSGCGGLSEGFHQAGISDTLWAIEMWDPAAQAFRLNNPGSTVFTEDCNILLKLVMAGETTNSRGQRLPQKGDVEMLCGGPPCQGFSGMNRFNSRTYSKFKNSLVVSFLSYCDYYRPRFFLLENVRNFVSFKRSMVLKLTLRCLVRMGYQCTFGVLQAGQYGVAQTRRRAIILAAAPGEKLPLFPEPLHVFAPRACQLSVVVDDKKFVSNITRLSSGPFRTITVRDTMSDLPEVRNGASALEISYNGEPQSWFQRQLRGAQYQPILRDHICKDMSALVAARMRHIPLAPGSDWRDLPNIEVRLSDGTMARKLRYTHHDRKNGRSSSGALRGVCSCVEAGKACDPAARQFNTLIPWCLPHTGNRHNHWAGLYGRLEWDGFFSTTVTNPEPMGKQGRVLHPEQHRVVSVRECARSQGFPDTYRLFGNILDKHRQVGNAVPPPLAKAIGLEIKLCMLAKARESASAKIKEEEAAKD
Histone deacetylase 1, sequence (Q13547 whole entry): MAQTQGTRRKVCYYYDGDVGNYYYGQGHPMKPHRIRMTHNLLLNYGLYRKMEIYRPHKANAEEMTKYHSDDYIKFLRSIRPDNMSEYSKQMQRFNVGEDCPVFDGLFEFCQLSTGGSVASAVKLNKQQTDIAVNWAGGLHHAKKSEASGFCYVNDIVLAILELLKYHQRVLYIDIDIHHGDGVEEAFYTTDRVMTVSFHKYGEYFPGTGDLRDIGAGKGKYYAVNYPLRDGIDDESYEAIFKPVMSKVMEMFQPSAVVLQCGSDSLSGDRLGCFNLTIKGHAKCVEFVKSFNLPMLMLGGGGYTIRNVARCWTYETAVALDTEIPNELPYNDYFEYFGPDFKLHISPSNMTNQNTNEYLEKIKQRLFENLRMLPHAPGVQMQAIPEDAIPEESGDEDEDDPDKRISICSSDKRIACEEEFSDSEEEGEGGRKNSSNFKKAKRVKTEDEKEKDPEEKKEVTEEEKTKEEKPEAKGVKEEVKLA

| IC50 [1] [nM] | IC50 [2] [nM] | IC50 (Histone deacetylase 1) [nM] | IC50 [4] [nM] | Structure (SMILES) | GI50 (MM1.S; time hrs <=72, read-out: GI50) [nM] | GI50 (MM1.S; [5]) [nM] | LC50 (THLE-2) [nM] | pLC50 (THLE-2) | Papp at 18 h [3] [×10⁻⁶ cm/s] |
| --- | --- | --- | --- | --- | --- | --- | --- | --- | --- |
| 2890 | 2660 | 396 | > 10000 | COc1cc2nc(-c3ccc(C)o3)cc(N[C@H]3CC[C@@H](C(=O)NO)CC3)c2cc1OC | – | – | – | – | – |
| 351 | 1430 | 115 | 1920 | COc1cc2c(NCc3ccc([C@H]4CC[C@@H](C(=O)NO)CC4)cc3)cc(-c3ccc(C)o3)nc2cc1OCCCN1CCCC1 | – | – | – | – | – |
| 230 | > 10000 | 3 | > 10000 | COc1cc2nc(-c3ccccc3)cc(NCC3CCN(c4ncc(C(=O)NO)cn4)CC3)c2cc1OC | – | – | – | – | – |
| 465 | 8410 | 144 | > 10000 | COc1cc2nc(-c3ccc(C)o3)cc(NCC3CCN(c4ccc(C(=O)NO)cn4)CC3)c2cc1OC | – | – | – | – | – |
| – | – | – | – | Cc1[nH]c2ccccc2c1CCNCc1ccc(/C=C/C(=O)NO)cc1 [PANOBINOSTAT] | 8.9 | 8.91 | 22 | 7.66 | 1.42 |
| 204 | > 10000 | 87 | > 10000 | COc1cc2nc(-c3ccc(C)o3)cc(NCc3ccc(C(=O)NO)cn3)c2cc1OC | – | – | – | – | – |
| 253 | > 10000 | 3 | 7.2 | COc1cc2nc(C)cc(NCC3CCN(c4ncc(C(=O)NO)cn4)CC3)c2cc1OC | – | – | – | – | – |
| > 20000 | 566 | > 20000 | 38 | COc1cc2c(NCC3CCN(C4CCC(C(=O)NO)CC4)CC3)cc(-c3ccc(C)o3)nc2cc1OCCCN1CCCC1 (stereo not drawn) | – | – | – | – | – |
| 9620 | 2270 | 3320 | 1650 | COc1cc2c(NCc3ccc([C@H]4CC[C@H](C(=O)NO)CC4)cc3)cc(-c3ccc(C)o3)nc2cc1OCCCN1CCCC1 | – | – | – | – | – |
| 126 | > 10000 | 5 | > 10000 | COc1cc2nc(-c3cc(C)oc3C)cc(NCC3CCN(c4ncc(C(=O)NO)cn4)CC3)c2cc1OC | – | – | – | – | – |
| 122 | 2760 | 34 | 3100 | COc1cc2c(NCC3CCC(c4ccc(C(=O)NO)cc4)CC3)cc(-c3ccc(C)o3)nc2cc1OCCCN1CCCC1 (stereo not drawn) | – | – | – | – | – |
| > 20000 | 4180 | > 4000 | > 10000 | COc1cc2nc(-c3ccc(C)o3)cc(N[C@H]3CC[C@H](C(=O)NO)CC3)c2cc1OC | – | – | – | – | – |
| – | > 10000 | – | > 10000 | O=C(CCCCCCC(=O)Nc1ccccc1)NO [VORINOSTAT] | – | – | – | – | – |
| 1260 | > 10000 | 17 | > 10000 | COc1cc2nc(-c3ccc(C)s3)cc(NCC3CCN(c4ncc(C(=O)NO)cn4)CC3)c2cc1OC | – | – | – | – | – |
| 234 | > 10000 | 3 | > 10000 | COc1cc2nc(N3CCCCC3)cc(NCC3CCN(c4ncc(C(=O)NO)cn4)CC3)c2cc1OC | – | – | – | – | – |

| Structure (SMILES) | IC50 [1] [nM] | IC50 [2] [nM] | IC50 (Histone deacetylase 1) [nM] | IC50 [4] [nM] | GI50 (MM1.S; time hrs <=72, read-out: GI50) [nM] | GI50 (MM1.S; [5]) [nM] | LC50 (THLE-2) [nM] | pLC50 (THLE-2) | Papp at 18 h [3] [×10⁻⁶ cm/s] |
| --- | --- | --- | --- | --- | --- | --- | --- | --- | --- |
| COc1cc2c(NCC3CCN(c4ncc(C(=O)NO)cn4)CC3)cc(-c3ccc(C)o3)nc2cc1OCC1CCNCC1 | 351 | 1140 | 6 | 2070 | > 10000 | > 10000 | 19700 | 4.71 | 0.025 |
| COc1cc2c(NCC3CCN(c4ncc(C(=O)NO)cn4)CC3)cc(C)nc2cc1OCCCN1CCCC1 | 350 | 555 | 7 | 4 | > 10000 | > 10000 | > 100000 | < 4 | – |
| COc1cc2c(NC3CCN(c4ncc(C(=O)NO)cn4)CC3)cc(C)nc2cc1OCCCN1CCCC1 | 118 | 2040 | 17 | 34 | > 10000 | > 10000 | 33250 | 4.48 | 0.075 |
| COc1cc2nc(-c3ccc(C)o3)cc(NCC3CCN(C4CC(C(=O)NO)C4)CC3)c2cc1OC (stereo not drawn) | 3180 | 540 | 453 | > 10000 | 1980 | 2000 | 10410 | 4.98 | 0.068 |
| COc1cc2c(NCC3CCN(Cc4ccc(C(=O)NO)cc4)CC3)cc(-c3ccc(C)o3)nc2cc1OCCCN1CCCC1 | 53 | 167 | 524 | 46 | 3570 | 3550 | 3890 | 5.41 | – |
| COc1cc2nc(C3CCCCC3)cc(NCC3CCN(c4ncc(C(=O)NO)cn4)CC3)c2cc1OC | 111 | > 10000 | 2 | > 10000 | 195 | 195 | 2298 | 5.64 | 0.21 |
| COc1cc2c(NCC3CCN(c4ccc(C(=O)NO)cc4)CC3)cc(-c3ccc(C)o3)nc2cc1OCCCN1CCCC1 | 67 | 417 | 78 | 269 | 3760 | 3720 | 9700 | 5.01 | 0.05 |
| COc1cc2c(NC3CCN(Cc4ccc(C(=O)NO)cc4)CC3)cc(-c3ccc(C)o3)nc2cc1OCCCN1CCCC1 | 39 | 318 | 147 | 47 | 4210 | 4170 | 22050 | 4.66 | – |
